Laboratory results as given in ChEMBL document CHEMBL3526119, “Effect of the CYP2C8 genotype on the pharmacokinetics and pharmacodynamics of repaglinide” (Drug Metab Dispos, 2011).

What was measured:
Type in all cases: ADME, organism-based
Conditions in all cases: in vivo
[1] = Drug excretion in healthy white human urine with CYP2C8*1/*1 genotype at 2 mg, po up to 24 hrs
Method in brief: (§1)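 Urine was collected before a single 2 mg oral dose and over 0–4, 4–8, 8–12, 12–16 and 16–24 h. Metabolites M1 and M4 were measured by LC-MS/MS. With no reference standards, amounts were expressed in arbitrary units as the peak area ratio to diclofenac internal standard. Ae0-24h is the sum of amounts over the collection periods.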

[2] = system: Homo sapiens; experiment: Drug excretion in healthy white human urine at 2 mg, po up to 24 hrs; method in brief: as §1
[3] = Drug excretion in healthy white human urine with CYP2C8*3/*3 genotype at 2 mg, po up to 24 hrs; method in brief: as §1
[4] = system: Homo sapiens; experiment: Drug excretion in healthy white human with SLCO1B1 521TC/CYP2C8*3/*3 combined genotype treated with 2 mg, po repaglinide; method in brief: as §1
[5] = system: Homo sapiens; experiment: Drug excretion in healthy white human with SLCO1B1 521TT/CYP2C8*3/*3 combined genotype treated with 2 mg, po repaglinide; method in brief: as §1
[6] = system: Homo sapiens; experiment: Drug excretion in healthy white human with SLCO1B1 521TT/CYP2C8*1/*3 combined genotype treated with 2 mg, po repaglinide; method in brief: as §1
[7] = Drug excretion in healthy white human urine with CYP2C8*1/*3 genotype at 2 mg, po up to 24 hrs; method in brief: as §1
[8] = system: Homo sapiens; experiment: Drug excretion in healthy white human with SLCO1B1 521CC/CYP2C8*3/*3 combined genotype treated with 2 mg, po repaglinide; method in brief: as §1
[9] = system: Homo sapiens; experiment: Drug excretion in healthy white human with SLCO1B1 521TT/CYP2C8*1/*1 combined genotype treated with 2 mg, po repaglinide; method in brief: as §1
[10] = system: Homo sapiens; experiment: Drug excretion in healthy white human with SLCO1B1 521TC/CYP2C8*1/*3 combined genotype treated with 2 mg, po repaglinide; method in brief: as §1
[11] = system: Homo sapiens; experiment: Drug excretion in healthy white human with SLCO1B1 521TC/CYP2C8*1/*1 combined genotype treated with 2 mg, po repaglinide; method in brief: as §1
[12] = system: Homo sapiens; experiment: Drug excretion in healthy white human with SLCO1B1 521CC/CYP2C8*1/*3 combined genotype treated with 2 mg, po repaglinide; method in brief: as §1

Structure (SMILES)	Ae [1] [a.u.]	Ae [2] [a.u.]	Ae [3] [a.u.]	Ae [4] [a.u.]	Ae [5] [a.u.]	Ae [6] [a.u.]	Ae [7] [a.u.]	Ae [8] [a.u.]	Ae [9] [a.u.]	Ae [10] [a.u.]	Ae [11] [a.u.]	Ae [12] [a.u.]
CCOc1cc(CC(=O)N[C@@H](CC(C)C)c2ccccc2N2CCCC(O)C2)ccc1C(=O)O (some centres undefined)	184.2	217.8	336.7	471.7	79.4	226.4	212.4	268.6	181.7	197.8	191.7	155.1
CCOc1cc(CC(=O)N[C@@H](CC(C)C)c2ccccc2N)ccc1C(=O)O	52.8	48.3	53.3	52.8	53.1	47.5	42.6	29.1	57	33.3	39.9	41.4
